The source made the active and inactive calls. No cut-off for these calls is given here.
These molecules were tested on Ileum (assay: Antispasmodic activity in mouse distal ileum assessed as inhibition of acetylcholine-induced contractions at 100 ug/ml after 20 mins). Conditions: not given.
Type: functional
Method in brief: (§1)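 Isolated mouse ileum segments. Contractions evoked by acetylcholine (10^-6 M) at 20 min intervals; after at least three stable control contractions, responses repeated with noncumulative increasing compound concentrations added 20 min before the stimulus, after tissue washing. Mean ± SEM of 6-8 experiments; concentration-response curves fitted by nonlinear regression.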
With `C[C@@H]1C[C@H]2OC(=O)[C@@]3(C)CCC[C@@](C)([C@@H]23)[C@@]12CC[C@@]1(CO[C@@H](O)C1)O2` the inhibition was “inactive”.
With `C[C@@H]1C[C@H]2OC(=O)[C@@]3(C)CCC[C@@](C)([C@@H]23)[C@@]1(O)CCC1=CC(=O)OC1` the inhibition was “inactive”.
`C[C@@H]1C[C@H]2OC(=O)[C@@]3(C)CCC[C@@](C)([C@@H]23)[C@@]12CC[C@@]1(CO[C@H](O)C1)O2` was tested, and the inhibition was “inactive”.
For `C[C@@H]1C[C@H]2OC(=O)[C@@]3(C)CCC[C@@](C)([C@@H]23)[C@@]12CC[C@@]1(COC(=O)C1)O2`, the inhibition was “Active”.
With `C[C@@H]1C[C@@H](O)[C@H]2C(C)(C)CCC[C@]2(C)[C@@]1(O)CCC1=CC(=O)OC1` the inhibition was “inactive”.
With `C[C@@H]1C[C@H]2OC(=O)[C@@]3(C)CCC[C@@](C)([C@@H]23)[C@@]12CC[C@]1(CO[C@@H](O)C1)O2` the inhibition was “Active”.
`C[C@@H]1C[C@H]2OC(=O)[C@@]3(C)CCC[C@@](C)([C@@H]23)[C@@]12CC[C@]1(CO[C@H](O)C1)O2` was tested, and the inhibition was “Active”.
For `C[C@@H]1C[C@H]2OC(=O)[C@@]3(C)CCC[C@@](C)([C@@H]23)[C@@]12CC[C@]1(COC(=O)C1)O2`, the inhibition was “Active”.
`C[C@@H]1C[C@H]2OC(=O)[C@@]3(C)CCC[C@@](C)([C@@H]23)[C@@]1(O)CCCC(=O)O` was tested, and the inhibition was “Active”.

Same assay, conditions: read-out: INH
`C[C@@H]1C[C@H]2OC(=O)[C@@]3(C)CCC[C@@](C)([C@@H]23)[C@@]12CCCC(=O)O2` [MARRULACTONE] showed an inhibition at 100 µg/mL of under 50%.
For `C[C@@H]1C[C@H]2OC(=O)[C@@]3(C)CCC[C@@](C)([C@@H]23)[C@@]12CCC(=O)O2`, the inhibition at 100 µg/mL was under 50%.

Each molecule was assayed on Ileum (assay: Antispasmodic activity in mouse distal ileum assessed as inhibition of acetylcholine-induced contractions after 20 mins). Conditions: not given.
Type: functional, tissue-based
Method in brief: as §1
`CCO[C@@H]1O[C@@H]2O[C@]3(CC[C@]2(O)[C@H]1O)[C@H](C)C[C@H]1OC(=O)[C@@]2(C)CCC[C@@]3(C)[C@@H]12` (relative stereo) was tested, and the inhibition was “Dose-dependent effect”.

From ChEMBL document CHEMBL1154208, “Antispasmodic effects and structure-activity relationships of labdane diterpenoids from Marrubium globosum ssp. libanoticum” (2009)
